Reference: ChEMBL document CHEMBL3621108, “Discovery, Development, and SAR of Aminothiazoles as LIMK Inhibitors with Cellular Anti-Invasive Properties” (J Med Chem, 2015)

Legend:
[1] = target: T1, LIM domain kinase 1 (Homo sapiens, UniProt P53667); test: Inhibition of recombinant N-terminal 6His-tagged LIMK1 (unknown origin) expressed in Sf21 cells by HTRF assay using cofilin as a substrate
Target sequence in this assay (P53667 whole entry, the tested form may be a part): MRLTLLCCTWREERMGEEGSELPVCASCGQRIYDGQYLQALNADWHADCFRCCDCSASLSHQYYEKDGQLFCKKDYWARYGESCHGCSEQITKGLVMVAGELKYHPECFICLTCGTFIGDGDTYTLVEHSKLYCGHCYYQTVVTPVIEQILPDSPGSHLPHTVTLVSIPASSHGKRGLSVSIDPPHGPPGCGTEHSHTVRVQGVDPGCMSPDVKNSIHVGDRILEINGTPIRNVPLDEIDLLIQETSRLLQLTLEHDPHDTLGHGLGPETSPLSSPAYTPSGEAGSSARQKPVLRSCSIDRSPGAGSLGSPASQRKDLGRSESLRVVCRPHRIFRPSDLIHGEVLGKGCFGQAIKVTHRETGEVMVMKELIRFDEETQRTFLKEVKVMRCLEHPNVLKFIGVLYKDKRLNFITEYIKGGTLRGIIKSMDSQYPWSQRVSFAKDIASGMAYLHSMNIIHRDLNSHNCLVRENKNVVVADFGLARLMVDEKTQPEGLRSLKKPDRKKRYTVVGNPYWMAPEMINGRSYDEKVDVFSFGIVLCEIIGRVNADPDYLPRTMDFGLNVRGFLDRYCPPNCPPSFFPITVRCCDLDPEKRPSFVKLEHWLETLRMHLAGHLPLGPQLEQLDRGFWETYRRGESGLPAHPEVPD

[2] = target: T1, LIM domain kinase 1; test: Inhibition of LIMK1 in human ZR75-1 cells assessed as inhibition of cofilin phosphorylation after 5 hrs; format: cell-based, ZR-75-1
Summary of the method: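 p-Cofilin biomarker assay in ZR-75-1 cells, imaged and quantified on a Cellomics array scan instrument.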
Target sequence in this assay (P53667 whole entry, the tested form may be a part): as above

[3] = Cytotoxicity against human MDA-MB-231 cells assessed as viable cells at 10 uM; format: cell-based; conditions: read-out: Activity
Summary of the method: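 MTT viability assay; cells exposed to 10 µM inhibitor, read-out as % viable cells.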

[4] = system: MDA-MB-231; test: Antiinvasion activity in human MDA-MB-231-luc cells at 3 uM by matrigel inverse invasion assay; format: functional
Summary of the method: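 MDA MB-231-luc cells plated on underside of transwell filter; invasion into matrigel plug (inverse format) scored by confocal microscopy of plug sections. Inhibition = proportion of cells invading beyond 60 µm versus under 60 µm, relative to control; compound at 3 µM.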

[5] = target: T2, Phosphatidylinositol 5-phosphate 4-kinase type-2 gamma (Homo sapiens) (UniProt Q8TBX8); conditions: 10 uM
T2 sequence (whole entry): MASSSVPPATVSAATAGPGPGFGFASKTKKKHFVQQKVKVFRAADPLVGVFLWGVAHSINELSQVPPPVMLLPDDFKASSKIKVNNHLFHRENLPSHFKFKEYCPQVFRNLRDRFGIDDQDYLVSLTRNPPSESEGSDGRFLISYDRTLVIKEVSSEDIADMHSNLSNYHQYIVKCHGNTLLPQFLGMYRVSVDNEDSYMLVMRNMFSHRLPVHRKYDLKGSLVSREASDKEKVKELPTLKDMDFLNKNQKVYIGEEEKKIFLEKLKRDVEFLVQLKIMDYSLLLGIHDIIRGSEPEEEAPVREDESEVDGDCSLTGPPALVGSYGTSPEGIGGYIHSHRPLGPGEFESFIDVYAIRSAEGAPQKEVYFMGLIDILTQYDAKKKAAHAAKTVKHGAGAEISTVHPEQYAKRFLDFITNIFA

[6] = target: Cyclin-dependent kinase 7 (Homo sapiens) (UniProt P50613); conditions: 10 uM
Cyclin-dependent kinase 7 (Homo sapiens), sequence (P50613 whole entry): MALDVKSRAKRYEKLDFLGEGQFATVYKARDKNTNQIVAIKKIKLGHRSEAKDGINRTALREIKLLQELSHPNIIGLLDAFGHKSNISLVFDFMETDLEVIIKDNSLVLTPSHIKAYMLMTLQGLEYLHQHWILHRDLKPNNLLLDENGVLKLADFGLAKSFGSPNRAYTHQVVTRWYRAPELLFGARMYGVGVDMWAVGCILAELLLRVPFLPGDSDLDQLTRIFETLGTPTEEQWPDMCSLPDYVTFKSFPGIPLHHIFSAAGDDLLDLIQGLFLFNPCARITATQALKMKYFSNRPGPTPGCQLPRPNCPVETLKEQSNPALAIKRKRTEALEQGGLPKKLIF

[7] = target: 5'-AMP-activated protein kinase catalytic subunit alpha-2 (Homo sapiens) (UniProt P54646); conditions: 10 uM
5'-AMP-activated protein kinase catalytic subunit alpha-2 (Homo sapiens), sequence (P54646 whole entry, looked up): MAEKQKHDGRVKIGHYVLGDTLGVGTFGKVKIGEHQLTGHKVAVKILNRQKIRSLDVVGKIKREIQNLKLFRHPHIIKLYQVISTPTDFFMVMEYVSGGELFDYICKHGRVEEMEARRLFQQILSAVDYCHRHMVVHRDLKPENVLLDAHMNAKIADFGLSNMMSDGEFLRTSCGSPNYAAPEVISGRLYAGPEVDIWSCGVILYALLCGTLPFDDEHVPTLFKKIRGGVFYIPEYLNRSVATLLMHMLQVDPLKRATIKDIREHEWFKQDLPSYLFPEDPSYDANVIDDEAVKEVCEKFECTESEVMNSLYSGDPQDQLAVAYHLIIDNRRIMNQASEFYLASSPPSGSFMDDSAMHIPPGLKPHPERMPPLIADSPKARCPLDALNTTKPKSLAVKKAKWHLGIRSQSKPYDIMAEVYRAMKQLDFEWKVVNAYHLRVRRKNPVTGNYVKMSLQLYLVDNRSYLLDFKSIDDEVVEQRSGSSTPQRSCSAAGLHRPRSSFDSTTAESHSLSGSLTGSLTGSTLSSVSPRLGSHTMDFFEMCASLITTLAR

[8] = target: Serine/threonine-protein kinase 16 (Homo sapiens) (UniProt O75716); conditions: 10 uM
Serine/threonine-protein kinase 16 (Homo sapiens), sequence (O75716 whole entry): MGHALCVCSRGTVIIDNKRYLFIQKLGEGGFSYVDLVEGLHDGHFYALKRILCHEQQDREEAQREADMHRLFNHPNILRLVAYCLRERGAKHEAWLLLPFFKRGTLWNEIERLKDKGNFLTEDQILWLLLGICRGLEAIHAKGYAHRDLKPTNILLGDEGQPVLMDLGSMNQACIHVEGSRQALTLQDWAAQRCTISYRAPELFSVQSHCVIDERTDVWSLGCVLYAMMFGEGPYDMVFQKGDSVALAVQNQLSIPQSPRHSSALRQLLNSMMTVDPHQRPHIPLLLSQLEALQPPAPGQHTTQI

[9] = target: T3, Mitogen-activated protein kinase 15 (Homo sapiens) (UniProt Q8TD08); conditions: 10 uM
T3 sequence (whole entry): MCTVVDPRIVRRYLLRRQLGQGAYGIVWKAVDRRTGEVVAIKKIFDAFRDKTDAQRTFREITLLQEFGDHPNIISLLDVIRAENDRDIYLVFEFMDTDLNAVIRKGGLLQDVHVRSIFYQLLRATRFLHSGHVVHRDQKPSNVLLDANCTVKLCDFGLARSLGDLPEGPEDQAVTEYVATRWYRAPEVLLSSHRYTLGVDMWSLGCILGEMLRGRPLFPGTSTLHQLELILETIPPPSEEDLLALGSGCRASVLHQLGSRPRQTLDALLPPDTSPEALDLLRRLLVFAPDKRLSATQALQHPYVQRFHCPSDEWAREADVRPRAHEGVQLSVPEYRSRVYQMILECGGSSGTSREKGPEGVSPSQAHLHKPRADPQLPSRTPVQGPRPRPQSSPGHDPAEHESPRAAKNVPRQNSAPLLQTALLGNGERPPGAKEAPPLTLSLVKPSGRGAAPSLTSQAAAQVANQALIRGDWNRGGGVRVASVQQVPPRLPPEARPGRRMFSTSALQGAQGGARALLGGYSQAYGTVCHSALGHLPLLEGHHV

[10] = target: T4, Discoidin domain-containing receptor 2 (Homo sapiens) (UniProt Q16832); conditions: 10 uM
T4 sequence (whole entry): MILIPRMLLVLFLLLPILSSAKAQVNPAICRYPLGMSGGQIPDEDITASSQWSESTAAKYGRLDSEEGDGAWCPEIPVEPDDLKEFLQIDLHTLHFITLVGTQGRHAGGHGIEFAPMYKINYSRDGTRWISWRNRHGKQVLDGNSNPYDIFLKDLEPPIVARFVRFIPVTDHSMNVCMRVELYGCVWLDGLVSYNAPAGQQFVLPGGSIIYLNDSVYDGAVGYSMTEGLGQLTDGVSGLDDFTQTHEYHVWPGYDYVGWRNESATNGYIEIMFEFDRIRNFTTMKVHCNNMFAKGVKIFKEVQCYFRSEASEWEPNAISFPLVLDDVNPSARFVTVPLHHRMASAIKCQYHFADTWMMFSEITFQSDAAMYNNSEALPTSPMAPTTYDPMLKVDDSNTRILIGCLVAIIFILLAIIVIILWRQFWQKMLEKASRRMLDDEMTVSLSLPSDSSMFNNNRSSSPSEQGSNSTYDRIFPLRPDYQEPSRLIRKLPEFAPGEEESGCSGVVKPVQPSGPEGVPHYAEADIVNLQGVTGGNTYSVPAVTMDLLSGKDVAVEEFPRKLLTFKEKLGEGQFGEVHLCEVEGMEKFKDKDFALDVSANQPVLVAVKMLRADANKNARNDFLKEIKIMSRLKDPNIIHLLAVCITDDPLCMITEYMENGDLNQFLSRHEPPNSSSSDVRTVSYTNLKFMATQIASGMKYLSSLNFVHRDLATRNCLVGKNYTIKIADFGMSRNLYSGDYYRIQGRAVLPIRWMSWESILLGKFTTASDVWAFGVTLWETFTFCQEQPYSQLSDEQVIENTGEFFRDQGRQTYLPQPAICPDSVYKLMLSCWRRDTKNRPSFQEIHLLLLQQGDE

[11] = target: T1, LIM domain kinase 1; conditions: 10 uM
Target sequence in this assay (P53667 whole entry, looked up, the tested form may be a part): as the sequence (P53667 whole entry, the tested form may be a part) above

[12] = target: Serine/threonine-protein kinase PAK 3 (Homo sapiens) (UniProt O75914); conditions: 10 uM
Serine/threonine-protein kinase PAK 3 (Homo sapiens), sequence (O75914 whole entry, looked up): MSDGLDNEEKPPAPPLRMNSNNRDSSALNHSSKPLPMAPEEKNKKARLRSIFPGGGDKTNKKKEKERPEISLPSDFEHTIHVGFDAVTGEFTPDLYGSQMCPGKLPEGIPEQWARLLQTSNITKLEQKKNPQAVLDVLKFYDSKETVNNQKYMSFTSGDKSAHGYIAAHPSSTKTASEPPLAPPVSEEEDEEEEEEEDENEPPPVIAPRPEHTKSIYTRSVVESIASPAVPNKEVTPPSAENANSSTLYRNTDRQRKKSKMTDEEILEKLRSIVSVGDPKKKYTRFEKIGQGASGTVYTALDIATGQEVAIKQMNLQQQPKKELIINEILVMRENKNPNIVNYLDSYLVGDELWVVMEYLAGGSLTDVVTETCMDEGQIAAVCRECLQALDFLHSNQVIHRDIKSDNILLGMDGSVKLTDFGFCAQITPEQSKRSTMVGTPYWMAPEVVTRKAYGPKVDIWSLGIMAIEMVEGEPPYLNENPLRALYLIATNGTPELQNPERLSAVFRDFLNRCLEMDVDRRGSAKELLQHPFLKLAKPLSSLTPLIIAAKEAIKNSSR

[13] = target: Cyclin-dependent kinase 18 (Homo sapiens) (UniProt Q07002); conditions: 10 uM
Cyclin-dependent kinase 18 (Homo sapiens), sequence (Q07002 whole entry): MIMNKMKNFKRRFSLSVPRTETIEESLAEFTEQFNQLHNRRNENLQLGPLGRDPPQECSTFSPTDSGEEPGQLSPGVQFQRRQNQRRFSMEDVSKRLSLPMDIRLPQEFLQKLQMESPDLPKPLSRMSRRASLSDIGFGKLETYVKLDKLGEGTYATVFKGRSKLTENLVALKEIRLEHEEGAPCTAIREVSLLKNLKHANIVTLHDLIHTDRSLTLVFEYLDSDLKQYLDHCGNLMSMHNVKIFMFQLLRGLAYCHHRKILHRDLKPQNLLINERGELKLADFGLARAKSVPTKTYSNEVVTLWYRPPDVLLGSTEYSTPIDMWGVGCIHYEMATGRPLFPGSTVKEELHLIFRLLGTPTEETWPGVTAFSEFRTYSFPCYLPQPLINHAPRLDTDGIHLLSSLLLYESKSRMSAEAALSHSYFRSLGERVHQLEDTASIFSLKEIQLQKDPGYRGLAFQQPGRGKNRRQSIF

[14] = target: Cyclin-dependent kinase 2 (Homo sapiens) (UniProt P24941); conditions: 10 uM
[15] = target: T5, Cyclin-dependent kinase-like 2 (Homo sapiens) (UniProt Q92772); conditions: 10 uM
T5 sequence (whole entry): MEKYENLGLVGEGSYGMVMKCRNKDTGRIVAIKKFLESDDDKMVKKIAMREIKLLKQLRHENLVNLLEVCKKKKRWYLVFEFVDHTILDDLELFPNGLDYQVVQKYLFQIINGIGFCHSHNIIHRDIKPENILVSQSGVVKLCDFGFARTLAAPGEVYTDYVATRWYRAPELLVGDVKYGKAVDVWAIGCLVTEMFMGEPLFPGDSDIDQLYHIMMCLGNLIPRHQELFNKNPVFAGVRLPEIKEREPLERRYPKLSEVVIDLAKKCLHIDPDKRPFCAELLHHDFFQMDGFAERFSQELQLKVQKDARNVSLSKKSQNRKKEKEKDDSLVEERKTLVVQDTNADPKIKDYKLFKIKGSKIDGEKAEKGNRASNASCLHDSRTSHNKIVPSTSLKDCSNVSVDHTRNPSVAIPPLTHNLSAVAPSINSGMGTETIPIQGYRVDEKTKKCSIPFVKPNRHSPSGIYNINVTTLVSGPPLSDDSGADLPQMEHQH

[16] = system: Liver microsome; test: Metabolic stability in human liver microsome assessed per gram of tissue; format: ADME; conditions: microsomes
[17] = Metabolic stability in mouse liver microsome assessed per gram of tissue; format: ADME; conditions: microsomes
[18] = target: 5'-AMP-activated protein kinase catalytic subunit alpha-1 (Homo sapiens) (UniProt Q13131); conditions: 10 uM
5'-AMP-activated protein kinase catalytic subunit alpha-1 (Homo sapiens), sequence (Q13131 whole entry, looked up): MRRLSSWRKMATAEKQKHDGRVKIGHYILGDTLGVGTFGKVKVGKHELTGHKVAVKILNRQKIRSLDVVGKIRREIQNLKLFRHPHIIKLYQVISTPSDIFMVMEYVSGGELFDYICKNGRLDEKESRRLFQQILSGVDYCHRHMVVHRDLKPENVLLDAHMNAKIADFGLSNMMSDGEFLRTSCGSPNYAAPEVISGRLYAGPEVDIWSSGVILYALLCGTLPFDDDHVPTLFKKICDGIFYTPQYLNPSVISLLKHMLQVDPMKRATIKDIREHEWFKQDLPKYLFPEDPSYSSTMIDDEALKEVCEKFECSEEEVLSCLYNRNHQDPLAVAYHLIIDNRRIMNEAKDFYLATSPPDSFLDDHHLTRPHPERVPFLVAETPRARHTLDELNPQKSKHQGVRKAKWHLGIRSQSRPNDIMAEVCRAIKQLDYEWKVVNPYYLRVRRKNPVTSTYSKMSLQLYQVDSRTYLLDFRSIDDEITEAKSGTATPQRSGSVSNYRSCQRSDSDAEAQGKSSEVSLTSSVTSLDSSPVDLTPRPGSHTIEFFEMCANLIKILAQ

[19] = target: T6, Serine/threonine-protein kinase MAK (Homo sapiens) (UniProt P20794); conditions: 10 uM
T6 sequence (whole entry): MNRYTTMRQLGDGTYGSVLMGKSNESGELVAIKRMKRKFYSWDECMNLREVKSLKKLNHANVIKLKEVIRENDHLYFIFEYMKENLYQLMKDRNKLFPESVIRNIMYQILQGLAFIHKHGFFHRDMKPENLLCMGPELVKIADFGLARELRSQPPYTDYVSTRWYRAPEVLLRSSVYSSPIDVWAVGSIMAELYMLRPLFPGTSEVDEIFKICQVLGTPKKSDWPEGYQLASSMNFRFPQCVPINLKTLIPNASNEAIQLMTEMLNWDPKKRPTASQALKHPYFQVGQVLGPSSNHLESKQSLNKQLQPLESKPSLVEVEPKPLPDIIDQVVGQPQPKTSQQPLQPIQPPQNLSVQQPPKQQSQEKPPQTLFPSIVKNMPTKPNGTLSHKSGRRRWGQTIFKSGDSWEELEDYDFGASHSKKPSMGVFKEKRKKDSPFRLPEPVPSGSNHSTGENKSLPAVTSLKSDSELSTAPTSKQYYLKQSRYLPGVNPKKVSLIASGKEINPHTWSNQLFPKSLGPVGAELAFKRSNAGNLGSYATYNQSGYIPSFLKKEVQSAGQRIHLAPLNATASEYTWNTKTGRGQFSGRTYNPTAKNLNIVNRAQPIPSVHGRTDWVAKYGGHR

[20] = target: T7, LIM domain kinase 2 (Homo sapiens, UniProt P53671); conditions: 10 uM
Target sequence in this assay (P53671 whole entry, looked up, the tested form may be a part): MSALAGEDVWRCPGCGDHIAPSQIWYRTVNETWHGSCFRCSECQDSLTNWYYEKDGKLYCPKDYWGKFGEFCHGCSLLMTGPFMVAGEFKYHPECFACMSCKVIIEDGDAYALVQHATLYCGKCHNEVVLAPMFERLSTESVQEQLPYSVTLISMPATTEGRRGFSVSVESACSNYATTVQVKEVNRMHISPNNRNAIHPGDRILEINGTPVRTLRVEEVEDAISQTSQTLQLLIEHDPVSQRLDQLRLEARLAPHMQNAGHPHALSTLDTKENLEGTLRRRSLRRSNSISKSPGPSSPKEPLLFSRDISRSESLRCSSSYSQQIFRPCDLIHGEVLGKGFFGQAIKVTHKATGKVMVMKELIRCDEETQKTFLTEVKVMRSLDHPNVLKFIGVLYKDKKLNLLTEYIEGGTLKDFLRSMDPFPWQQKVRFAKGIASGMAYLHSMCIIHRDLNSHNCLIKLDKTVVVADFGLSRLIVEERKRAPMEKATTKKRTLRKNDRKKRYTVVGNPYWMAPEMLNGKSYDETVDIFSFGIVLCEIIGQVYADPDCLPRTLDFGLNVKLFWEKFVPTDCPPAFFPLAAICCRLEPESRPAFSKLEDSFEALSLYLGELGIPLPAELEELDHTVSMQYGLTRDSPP

[21] = target: T7, LIM domain kinase 2; test: Inhibition of human N-terminal GST-tagged LIMK2
Summary of the method: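 LIMK2 activity measured in a lanthabind-format assay.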
Target sequence in this assay (P53671 whole entry, the tested form may be a part): as the sequence (P53671 whole entry, looked up, the tested form may be a part) above

Structure (SMILES)	IC50 [1] [nM]	IC50 [2] [nM]	further results
CCCNc1ncc(-c2ccncc2-c2ccccc2)s1	850		
CCCN(C)c1ncc(-c2ccncc2-c2ccccc2Cl)s1	3100		
CCCNc1ncc(-c2ccncc2-c2ccc(OC)cc2C(F)(F)F)s1	13	2500	
CCCNc1ncc(-c2ccncc2-c2ccc(Cl)cc2)s1	620		
CCCNc1ncc(-c2ccncc2-c2ccccc2C(C)C)s1	3300		
Nc1ncc(-c2ccncc2-c2ccccc2Cl)s1	270	> 30000	
CCCNc1ncc(-c2ccncc2)s1	19000		
CC(C)C(=O)Nc1ncc(-c2ccncc2-c2ccccc2Cl)s1	3	800	
C[C@@H](Nc1ncc(-c2ccncc2-c2ccccc2Cl)s1)c1ccccc1	4	2100	
C[C@H](Nc1ncc(-c2ccncc2-c2ccccc2Cl)s1)c1ccccc1	40	9200	
CC(=O)Nc1ncc(-c2ccncc2-c2ccccc2Cl)s1	20	1400	
COc1ccc(-c2cnccc2-c2cnc(NC(=O)C(C)C)s2)c(C(F)(F)F)c1		2000	viability at 10 µM [3]: 106%; inhibition [5]: > 90%; inhibition [6]: > 90%; inhibition [7]: > 90%; inhibition [8]: > 90%; inhibition [9]: > 90%; inhibition [10]: > 90%; inhibition [11]: > 90%; inhibition [12]: > 90%; inhibition [13]: > 90%; inhibition [14]: > 90%; inhibition [15]: > 90%; Stability [16]: 3.7 mL/min; Stability [17]: 5.2 mL/min; inhibition at 3 µM [4]: 52%; inhibition [18]: > 90%; inhibition [19]: > 90%; inhibition [20]: > 90%; IC50 [21]: 48 nM
C=CCNc1nc(N)c(C(=O)c2ccc3c(c2)OCO3)s1	4000		
CCCNc1ncc(-c2ccncc2-c2cccc(Cl)c2)s1	500		
Clc1ccccc1-c1cnccc1-c1cnc(Nc2ccccc2)s1	3	600	
Cc1ccc(-c2cnccc2-c2cnc(NC(=O)C(C)C)s2)c(Cl)c1	1		viability at 10 µM [3]: 131%; Stability [16]: 8.3 mL/min; Stability [17]: 19.4 mL/min; inhibition at 3 µM [4]: 48%; IC50 [21]: 3 nM

More lines, main results first:

IC50 [1] [nM]	IC50 [2] [nM]	Structure (SMILES)	further results
82	11500	CCCNc1ncc(-c2ccncc2-c2ccccc2C)s1	
327		CCCNc1ncc(-c2cccnc2-c2ccccc2Cl)s1	
5	1500	CC(C)CNc1ncc(-c2ccncc2-c2ccccc2Cl)s1	viability at 10 µM [3]: 88%; inhibition at 3 µM [4]: 34%
120	14000	CCNc1ncc(-c2ccncc2-c2ccccc2Cl)s1	
15	3800	CCCNc1ncc(-c2ccncc2-c2ccccc2Cl)s1	
574		CCCNc1ncc(-c2cnccc2-c2ccccc2Cl)s1	
37	2200	CCCNc1ncc(-c2ccncc2-c2ccccc2C(F)(F)F)s1	
≥ 30000		CCCNc1ncc(-c2ncccc2-c2ccccc2Cl)s1	
